Screening data: PubChem, several laboratories
ATG4B inh: ATG4B (human) cysteine protease inhibition | Q9Y4P1 | ATG4B cleavage of LC3-PLA2, NBD-HPC fluorescence, 1 h | inhibition, % at 8.33 µM | 340,000 tested, 0.51% active; in the data active = inhibition above about 40%
CSN deneddyl inh: CSN deneddylation inhibition. Purified CSN, SCF-Nedd8-OG deneddylation, fluorescence polarization. inhibition, % at 12.5 µM. 360,000 tested, 0.38% active;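 active = pattern-corrected inhibition above about 35%, with an unprinted fluorescence ratio check between 0.5 and 1.5, limit read from the data, passing the limit was not always enough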;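 also: 0% = enzyme with substrate and 100% = substrate without enzyme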
Target sequence (Q92905 whole entry, looked up, one chain of several): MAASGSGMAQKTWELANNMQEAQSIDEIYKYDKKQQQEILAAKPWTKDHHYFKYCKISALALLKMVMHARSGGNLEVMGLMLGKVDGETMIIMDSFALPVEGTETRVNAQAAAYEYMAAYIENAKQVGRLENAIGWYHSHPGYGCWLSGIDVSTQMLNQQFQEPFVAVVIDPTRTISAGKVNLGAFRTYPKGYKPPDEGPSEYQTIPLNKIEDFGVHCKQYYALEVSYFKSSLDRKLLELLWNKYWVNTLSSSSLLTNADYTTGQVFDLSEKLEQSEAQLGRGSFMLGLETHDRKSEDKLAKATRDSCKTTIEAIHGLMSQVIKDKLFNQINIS
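Detection – fluorescence polarization · System – HEK293T-derived human Csn5 enzyme · Controls – substrate-only high control, full reaction low control · Timing – 90 min, room temperature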
LEDGF integ inh: blocks HIV-1 LEDGF/p75-dependent DNA integration; TR-FRET IN-LEDGF/p75 DNA integration, Eu/Cy5; inhibition, % at 3.7 µM; 370,000 tested, 0.64% active; AID 743269;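 active = inhibition above the screen-wide mean plus 3 SD, cut at about 13% in these data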;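 also: signal is the Cy5 over europium emission ratio at 671 and 618 nm; 0% = plate median of compound wells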
rCAG RNA binder: molecules binding r(CAG) RNA repeats; 370,000 tested, 1.3% active; inhibition, % at 3 µM; r(CAG) RNA repeat, TO-PRO-1 dye displacement fluorescence;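 active = inhibition above the plate cutoff, the mean of all test compounds on that plate plus 3 SD, cut at about 35% in these data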;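 also: 0% = DMSO alone and 100% = 100 µM mitoxantrone as full dye displacement; higher means more dye released from RNA so lower well fluorescence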
UHRF1 binding: human UHRF1 methylated DNA binding inhibitors; AID 687016; 370,000 tested, 0.75% active; UHRF1 binding to methylated oligo, TR-FRET; Q96T88; inhibition, % at 4.4 µM; in the data active = inhibition above about 21%;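 also: UHRF1 SRA domain binding a hemimethylated CpG hairpin DNA probe; 0% = median of test compound wells and 100% = reference inhibitor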
MBD2 DNA inh: inhibitors of human MBD2 binding to methylated oligonucleotide. Q9UBB5. TR-FRET. inhibition, % at 4.4 µM. 370,000 tested, 0.31% active. AID 686964; in the data active = inhibition above about 13%
* hit, by the source's call; · = no result given. Most compounds without a hit are left out; they make up all but 3.1% or so of the library.

SMILES	ATG4B inh	CSN deneddyl inh	LEDGF integ inh	rCAG RNA binder	UHRF1 binding	MBD2 DNA inh
O=c1cc(-c2ccc(O)cc2)oc2c(-c3c(O)cc(O)c4c(=O)cc(-c5ccc(O)cc5)oc34)c(O)cc(O)c12	14.9	2.7	0.9	94.4*	-0.1	0.7
Cc1ccc(S(=O)(=O)NC(=O)Nc2cc(C)ccc2F)cc1	7.5	-6.0	-1.5	5.9	1.6	1.5
Cc1cc(S(=O)(=O)N2CCCOC2CNC(=O)C(=O)NCc2ccco2)ccc1F (stereo unspecified)	4.3	-0.5	0.5	-3.5	56.2*	-4.4
C[C@@H](CCCCC1(C)OCCO1)CCC(=O)N(c1ccccc1)c1ccccc1	·	·	-1.3	-1.2	2.1	-1.4
O=C(CSc1nc(-c2ccccc2)c(-c2ccccc2)o1)N1CCOCC1	-1.3	-4.2	-1.6	-9.2	92.3*	-0.3
O=C(Nc1ccc(Br)cc1)OC1CC2CC1[C@H]1CCCCN1[C@H]2Cc1ccccc1 (stereo partly specified)	·	·	-4.5	7.5	0.2	-1.5
CCC(NC(=O)c1ccc2c(c1)c(C)c(C)n2Cc1ccc(-c2ccccc2C#N)cc1)c1ccccc1 (stereo unspecified)	·	·	-3.5	16.7	3.9	7.4
Cc1ccc(NC(=O)c2cc(S(=O)(=O)NCC3CCCO3)ccc2F)cc1 (stereo unspecified)	·	-1.3	0.8	3.5	45.2*	-0.7
CSc1ccc(C(=O)C2CCCN(C(=O)c3cccnc3SC)C2)cc1 (stereo unspecified)	-6.0	2.0	0.4	-4.0	25.9*	13.0
O=C(O)CCCNc1n[nH]c(=O)[nH]c1=O	-5.9	-0.6	0.7	-1.6	25.6*	1.4
Brc1ccc(CSc2nccn2-c2ccccc2)cc1	2.8	-1.1	-1.7	1.3	5.5	3.0
Cc1cc(C)c2nc3sc(C(=O)N4CCOCC4)c(N)c3cc2c1	-17.9	-2.4	-1.3	11.9	36.6*	-5.7
COC(=O)c1ccc(Cn2cnc3cnccc32)cc1	2.6	-0.1	-4.1	-1.9	24.8*	0.0
O=C([C@@H]1C[C@H]1c1ccccc1)N1CC[C@H]2[C@H](CCCN2Cc2ccccc2)C1	·	·	-1.6	0.4	-2.2	-2.3
COP(=O)(O)C(C)NC(=O)OCc1ccccc1 (stereo unspecified)	·	·	-0.1	0.2	-1.2	-2.1
CCCNS(=O)(=O)c1ccc(OCC(=O)Nc2ccc3c(c2)OCCO3)cc1	-18.1	0.9	-2.0	-2.5	24.3*	5.0
CC(C)OC(=O)c1cc(C(=O)c2cc(F)ccc2O)coc1=N	-1.2	3.5	0.3	3.4	-3.1	-1.1
Oc1ccc2ccccc2c1C=NC12CN3CCN(CN(C3)C1)C2	9.6	3.9	23.5*	12.7	-2.1	-5.0
CC(C)CNC1CS(=O)(=O)CC1O (stereo unspecified)	-3.6	6.8	1.1	0.6	21.9*	-0.8
COc1ccc2c(c1OC)C(=O)N1c3ccccc3C(=O)N(c3ccc(F)cc3)C21 (stereo unspecified)	37.2	1.1	2.1	-1.4	-3.2	-0.5
CCOC(=O)CCC(NC(=O)CC(=O)NC(CCC(=O)OCC)C(=O)OCC)C(=O)OCC (stereo unspecified)	2.6	-8.3	-1.4	-11.3	35.8*	-2.3
Nc1c(C=C2C=CC(=O)C=C2)c(=O)nc2sc(CC(=O)N3CCOCC3)nn12	5.8	-4.1	1.2	17.6	2.1	1.9
CCCCN1C(=O)N2Cc3ccccc3C2CS1(=O)=O (stereo unspecified)	·	·	8.0	-1.8	0.7	0.2
COc1ccccc1/C=C/C=N/n1c(-c2ccco2)n[nH]c1=S	-1.6	1.2	-0.1	11.7	-2.2	-3.7
COc1ccc(S(=O)(=O)N2CCN(CC(=O)c3ccc(O)c(O)c3)CC2)cc1	-9.0	0.8	60.9*	9.8	6.1	0.5
SMILES	ATG4B inh	CSN deneddyl inh	LEDGF integ inh	rCAG RNA binder	UHRF1 binding	MBD2 DNA inh
Cc1n[nH]c(C)c1S(=O)(=O)N1CCC(C(=O)O)CC1	-4.1	4.1	-3.9	-2.7	20.7*	9.9
COc1ccc([N+](=O)[O-])cc1NC(=O)C(C)c1ccccc1 (stereo unspecified)	-6.3	-8.0	-0.8	2.2	-2.3	3.3
COc1cc(/C=N/NC(=O)c2cccs2)ccc1OCc1ccccc1	-13.7	1.4	6.5	6.5	3.3	6.8
CS/C(N)=N/N=C/c1cc(Br)cc(Br)c1O	-1.0	-1.5	3.9	20.3	-4.4	-5.2
COc1ccccc1CCc1nnc(CCC(=O)NCCOc2cccnc2)o1	-8.6	4.8	3.0	0.1	24.7*	3.6
CCC(=O)OC1(C)C(=O)C=C2C=C(c3ccc(C#N)cc3)OC=C2C1=O (stereo unspecified)	28.6	10.3	4.2	42.4*	4.9	3.4
CN(C)S(=O)(=O)c1cccc(C(=O)N/N=C\c2cccc(C#N)c2)c1	·	·	-2.1	0.5	-1.3	-0.2
O=C(Nc1ccc(-c2nc3ccccc3c(=O)o2)cc1)c1ccco1	19.8	10.1	-0.9	2.1	21.4*	6.6
Cc1cccc(S(=O)(=O)N2CCC[C@H]2C(=O)N2CCC[C@@H]2C(=O)NCc2ccccc2)c1	·	·	0.7	-1.5	1.2	5.5
O=C1NC(=O)/C(=C\c2ccc(OCc3cnc(Cl)s3)cc2)S1	-9.8	37.3*	-1.2	2.0	-0.2	2.6
COC(=O)C1CN(Cc2ccc(OC)cc2)CCS(=O)(=O)N1Cc1cn(Cc2ccc(OC)cc2)nn1 (stereo unspecified)	·	·	0.0	-1.0	-4.1	-0.5
CCn1c(C(=O)O)c(CC(=O)Nc2ccccc2F)c2ccccc21	4.0	0.1	0.6	9.5	1.3	0.4
CCn1c2ccccc2c2cc(NC(=O)COC(=O)c3ccccc3O)ccc21	1.0	7.0	2.7	4.1	0.9	1.9
CCCC/C=C1/[C@H](c2ccc(Cl)cc2)N(Cc2ccc3c(c2)OCO3)C2=N[C@H](c3ccccc3)CC(=O)N21	·	·	-0.3	9.8	-0.9	5.2
CC(=O)N1C[C@@H](CO)[C@@H]2C[C@H]1c1ccccc1N2C	·	·	-1.1	0.2	4.1	1.6
O=C(COC(=O)c1ccccc1F)Nc1cccnc1Cl	4.7	5.7	1.2	-1.9	24.6*	-4.4
N#CCc1ccc(OC[C@@H](O)CN2CCC(C(O)(c3ccccc3)c3ccccc3)CC2)cc1	·	·	-3.2	2.3	1.8	-0.8
Nc1c(N2CCCC2)cc(Cl)c2nonc12	37.3	23.6	·	·	·	·
Cc1c(NC(=O)C(C)NCC2CCCO2)c(=O)n(-c2ccccc2)n1C (stereo unspecified)	9.8	5.4	-0.3	0.5	37.9*	-2.5
COc1ccc(Cl)cc1NC(=O)CSc1nnc(CNC(=O)c2ccco2)o1	-2.5	-2.7	-4.1	1.8	21.9*	-0.1
COc1ccc(/C=N/NC(=O)c2ccccc2OC)cc1COc1ccccc1[N+](=O)[O-]	-8.9	101.5*	2.4	6.2	-3.7	0.6
